Calls of active or inactive are those of the source. The calls are words filed in the database; no cut-off is given here.
Tests used:
Blood [1] = assay: Drug metabolism in human whole blood assessed as (E)-1-methyl-3-(2-pyridinylmethyl)-5-(2-pyridinylmethylidene)-4-piperidone formation at 1 uM after 2 hrs by LC/MS-MS analysis; assay type: ADME, tissue-based
[2] = Drug metabolism in human liver S9 fraction assessed as (E)-1-methyl-3,5-bis(2-pyridinylmethylidene)-4-hydroxypiperidine formation at 1 uM using 1% DMSO measured after 1 hr by LC/MS-MS analysis in absence of NADPH; assay type: ADME; settings: s9, 1 h
In short: (§1)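 Compound was incubated in pooled liver S9 fractions (mouse, cynomolgus monkey, human), mostly with NADPH and in 1% DMSO. Human S9 was also run without NADPH, and at 0.2% DMSO. Parent loss and metabolite formation were followed over time by LC–MS/MS, and half-life was derived from parent depletion.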

[3] = Half life in human liver S9 fraction at 2 uM using 0.2% DMSO in presence of NADPH; assay type: ADME, subcellular; in short: as §1
[4] = Plasma protein binding in mouse; assay type: ADME, organism-based; settings: read-out: PPB (converted)
TU212 = assay: Cytotoxicity against human TU212 cells assessed as cell viability at 5 to 10 uM after 48 hrs by neutral red dye uptake assay; assay type: functional, cell-based
In short: (§2)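 TU212 (head and neck SCC) and MDA-MB-231 (breast adenocarcinoma) cells were exposed to compounds at 5 and 10 μM with DMSO below 0.1%. Viability was read by neutral red uptake. Error bars are standard error of the mean, and significance was tested by two-tailed t test.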

[5] = Half life in cynomolgus monkey liver S9 fraction at 1 uM using 1% DMSO; assay type: ADME, subcellular, Macaca fascicularis; in short: as §1
[6] = Metabolic stability in human liver S9 fraction assessed as remaining compound level at 2 uM using 0.2% DMSO measured after 1 hr by LC/MS-MS analysis in absence of NADPH; assay type: ADME; settings: read-out: Stability; in short: as §1
[7] = Drug metabolism in Beagle dog whole blood assessed as (E)-1-methyl-3-(2-pyridinylmethyl)-5-(2-pyridinylmethylidene)-4-piperidone formation at 1 uM after 2 hrs by LC/MS-MS analysis; assay type: ADME, tissue-based, Canis lupus familiaris
[8] = Elimination half life in mouse; assay type: ADME, organism-based; settings: in vivo, read-out: beta t1/2 (converted)
[9] = Half life in CD1 mouse liver S9 fraction at 1 uM using 1% DMSO; assay type: ADME, subcellular; in short: as §1
[10] = Drug metabolism in human liver S9 fraction assessed as (E)-1-methyl-3-(2-pyridinylmethyl)-5-(2-pyridinylmethylidene)-4-piperidone formation at 1 uM using 1% DMSO measured at 60 mins by LC/MS-MS analysis in presence of NADPH; assay type: ADME, subcellular; settings: s9, 1 h; in short: as §1
[11] = Drug metabolism in human liver S9 fraction assessed as (E)-1-methyl-3,5-bis(2-pyridinylmethylidene)-4-hydroxypiperidine formation at 1 uM using 1% DMSO measured at 60 mins by LC/MS-MS analysis in presence of NADPH; assay type: ADME, subcellular; settings: s9, 1 h; in short: as §1
[12] = Half life in human liver S9 fraction at 2 uM in absence of NADPH
[13] = Metabolic stability in human liver S9 fraction assessed as remaining compound level at 2 uM using 0.2% DMSO measured after 1 hr by LC/MS-MS analysis in presence of NADPH; assay type: ADME, subcellular; settings: read-out: Stability; in short: as §1
[14] = Drug metabolism in human liver S9 fraction assessed as (E)-1-methyl-3-(2-pyridinylmethyl)-5-(2-pyridinylmethylidene)-4-piperidone formation at 1 uM using 1% DMSO measured after 1 hr by LC/MS-MS analysis in absence of NADPH; assay type: ADME; settings: s9, 1 h; in short: as §1
[15] = Drug metabolism in cynomolgus monkey whole blood assessed as (E)-1-methyl-3-(2-pyridinylmethyl)-5-(2-pyridinylmethylidene)-4-piperidone formation at 1 uM after 2 hrs by LC/MS-MS analysis; assay type: ADME, tissue-based, Macaca fascicularis
[16] = Drug metabolism in Sprague-Dawley rat liver S9 fraction at 1 uM using 1% DMSO measured after 60 mins by LC/MS-MS analysis in presence of NADPH; assay type: ADME, subcellular; settings: s9, 1 h
[17] = Drug metabolism in CD1 mouse liver S9 fraction assessed as (E)-1-methyl-3-(2-pyridinylmethyl)-5-(2-pyridinylmethylidene)-4-piperidone formation at 1 uM using 1% DMSO measured at 60 mins by LC/MS-MS analysis in presence of NADPH; assay type: ADME, subcellular; settings: s9, 1 h; in short: as §1
[18] = Elimination half life in ND4 Swiss Webster mouse at 12.5 to 25 mg/kg, ip; assay type: ADME, organism-based; design: dose 12.5-25 mg/kg, route intraperitoneal; settings: in vivo, read-out: beta t1/2
Liver = assay: Drug level in human liver S9 fraction treated with UBS109 at 1 uM using 1% DMSO measured after 1 hr by LC/MS-MS analysis in absence of NADPH; assay type: ADME; settings: s9, 1 h; in short: as §1
[19] = Growth inhibition of human TU212 cells after 48 hrs by neutral red dye uptake assay; assay type: functional; settings: TU212, 48 h; in short: as §2
Blood [20] = assay: Drug level in human whole blood treated with UBS109 at 1 uM after 2 hrs by LC/MS-MS analysis; assay type: ADME, tissue-based
MDA-MB-231 = assay: Growth inhibition of human MDA-MB-231 cells after 48 hrs by neutral red dye-based assay; assay type: functional; settings: MDA-MB-231, 48 h; in short: as §2
[21] = Drug level in cynomolgus monkey whole blood treated with UBS109 at 1 uM after 2 hrs by LC/MS-MS analysis; assay type: ADME, tissue-based, Macaca fascicularis
[22] = Drug level in Beagle dog whole blood treated with UBS109 at 1 uM after 2 hrs by LC/MS-MS analysis; assay type: ADME, tissue-based, Canis lupus familiaris
[23] = Drug level in human liver S9 fraction treated with UBS109 at 1 uM using 1% DMSO measured at 60 mins by LC/MS-MS analysis in presence of NADPH; assay type: ADME, subcellular; settings: s9, 1 h; in short: as §1
[24] = Drug level in CD1 mouse liver S9 fraction treated with UBS109 at 1 uM using 1% DMSO measured after 60 mins by LC/MS-MS analysis in presence of NADPH; assay type: ADME, subcellular; settings: s9, 1 h; in short: as §1

Question: Which results are given for `CN1C/C(=C\c2ccccn2)C(=O)/C(=C/c2ccccn2)C1`?
Answer: Drug metabolism (Blood [1]): metabolite_detected; Drug metabolism [2]: metabolite_detected; half-life at 2 µM [3]: 9 min; fraction unbound [4]: 0.06; Activity (TU212): Active; half-life at 1 µM [5]: 8 min; remaining at 1 h, 2 µM [6]: 27.6%; Drug metabolism [7]: metabolite_detected; half-life [8]: 240 min; half-life at 1 µM [9]: 38 min; Drug metabolism [10]: metabolite_detected; Drug metabolism [11]: metabolite_detected; half-life at 2 µM [12]: 18 min; remaining at 1 h, 2 µM [13]: 4.1%; Drug metabolism [14]: metabolite_detected; Drug metabolism [15]: metabolite_detected; Drug metabolism [16]: metabolite_detected; Drug metabolism [17]: metabolite_detected

Question: Which half-life [18] does the source give for `O=C1/C(=C/c2ccccn2)CNC/C1=C\c1ccccn1` here?
Answer: ≤ 1 min

Question: What does the source list for `CN1C/C(=C\c2ccccn2)C(=O)C(Cc2ccccn2)C1` (configuration not stated)?
Answer: Drug metabolism (Liver): metabolite_detected; GI50 [19]: > 10 µM; Drug metabolism (Blood [20]): metabolite_detected; GI50 (MDA-MB-231): > 5 µM; Drug metabolism [21]: metabolite_detected; Drug metabolism [22]: metabolite_detected; Drug metabolism [23]: metabolite_detected; Drug metabolism [24]: metabolite_detected

Question: For `O=C1/C(=C/c2ccccc2F)CNC/C1=C\c1ccccc1F`, which half-life [8] is on record?
Answer: 60 min

Question: Which Drug metabolism (Liver) does the source give for `CN1C/C(=C\c2ccccn2)C(O)/C(=C/c2ccccn2)C1` (configuration not stated) here?
Answer: metabolite_detected

Question: And the GI50 [19]?
Answer: > 10 µM

Question: And the GI50 (MDA-MB-231)?
Answer: > 10 µM

Question: What about the Drug metabolism [23] of the same compound?
Answer: metabolite_detected
